One data set deals with E. faecium NCTC 7171. Nature of the data set: MIC, broth microdilution. The format is cell-based, Enterococcus faecium. Conditions: for antibacterial activity against E. faecium (in words): SAR discussion, E. faecium NCTC 7171; for MIC: Enterococcus faecium, NCTC7171, E. faecium NCTC 7171. (In general: In broth dilution the organism is exposed to a series of concentrations in liquid medium.)

Data set [1] in a line: In vitro metabolic stability in human liver S9. The format is in vitro ADME. Conditions: calculated from in vitro half-life in human liver S9.
The nature of data set [2]: Plasma-protein binding, equilibrium dialysis. The format is in vitro ADME. Particulars: human plasma.
The target in another data set is PBP2a of S. aureus (Staphylococcus aureus, UniProt P07944). The experiment in a line: BOCILLIN FL binding assay for PBP2a. Conditions: at concentrations of up to 100 μg/mL.
PBP2a of S. aureus, sequence (P07944 whole entry, the tested form may be a part): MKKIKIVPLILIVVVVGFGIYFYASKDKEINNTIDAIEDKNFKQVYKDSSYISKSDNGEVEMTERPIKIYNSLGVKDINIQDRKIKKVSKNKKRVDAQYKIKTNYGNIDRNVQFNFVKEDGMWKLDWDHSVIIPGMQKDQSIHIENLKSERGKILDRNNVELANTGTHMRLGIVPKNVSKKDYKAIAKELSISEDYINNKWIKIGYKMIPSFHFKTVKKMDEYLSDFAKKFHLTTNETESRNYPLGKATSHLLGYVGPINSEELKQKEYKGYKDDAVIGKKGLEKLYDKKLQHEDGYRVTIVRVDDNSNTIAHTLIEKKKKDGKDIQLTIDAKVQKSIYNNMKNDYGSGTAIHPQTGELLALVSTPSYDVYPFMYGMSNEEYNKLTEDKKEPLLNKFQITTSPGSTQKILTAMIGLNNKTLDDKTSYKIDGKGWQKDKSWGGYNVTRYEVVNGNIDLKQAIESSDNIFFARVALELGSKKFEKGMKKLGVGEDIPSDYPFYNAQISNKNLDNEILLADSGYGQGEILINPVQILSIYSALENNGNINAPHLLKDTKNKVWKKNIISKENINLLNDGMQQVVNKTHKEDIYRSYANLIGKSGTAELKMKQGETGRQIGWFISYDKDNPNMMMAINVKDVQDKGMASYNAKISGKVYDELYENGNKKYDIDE
A further data set deals with PBP5fm of E. faecium. Nature of the data set: BOCILLIN FL binding assay for PBP5fm. Conditions: at up to 100 μg/mL. The procedure, abridged: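 Recombinant PBP5 (aa 34-678, E. faecium D63r) carried an N-terminal His-tag, was expressed in E. coli BL21(DE3), and was purified by anion exchange then metal chelate column. Enzyme (40 μM final) was preincubated with test compound in 25 mM Hepes, 1 M NaCl, pH 7.0 at 37 °C. BOCILLIN FL (30 μM final) was then added, with incubations of 20 min. Labelling was read by 12% SDS-PAGE fluorescence scan and band quantitation against a no-inhibitor control.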

The subject of data set [3] is PBPs in the E. faecium membrane fractions. Nature of the data set: PBP inhibition in E. faecium membrane fractions. Particulars: data less clear due to low PBP copy numbers. The format is binding.
A short description of another data set: Hemolysis assay. Conditions: red blood cells.
For data set [4] the following is noted: marketed antibiotics; cited from earlier work.

Entries after “also recorded” stand apart in the source; their conditions may differ.

Take `CC1=C(C(N)=O)C(c2ccccc2)n2nc(SCc3ccccc3)nc2N1` (stereo not shown) [Compound 2]: the “antibacterial activity against E. faecium (in words)” value (“antibacterial activity” for short) in the data set with E. faecium NCTC 7171 is recorded as “loss of antibacterial activity”. In the case of `CCc1ccc(C2C(C(N)=O)=C(C)Nc3nc(SCc4ccccc4)nn32)cc1` (stereo not shown) [Compound 4], in the data set with E. faecium NCTC 7171, the MIC was at most 8 µg/mL. As to `CC1=C(C(N)=O)C(c2ccc(O)cc2)n2nc(SCc3ccccc3)nc2N1` (stereo not shown) [Compound 6], the “antibacterial activity” value in the data set on E. faecium NCTC 7171 is given as “loss of antimicrobial activity”. Still for that read-out and setting: for `COc1ccc(C2C(C(N)=O)=C(C)Nc3nc(SCc4ccccc4)nn32)cc1` (stereo not shown) [Compound 7] the value was “devoid of activity”. With `COc1ccc(C2C(C(N)=O)=C(C)Nc3nc(SCc4ccccc4)nn32)cc1O` (stereo not shown) [Compound 8], the “antibacterial activity” value in the data set on E. faecium NCTC 7171 is “loss of antimicrobial activity”. As to `COc1ccc(C2C(C(N)=O)=C(C)Nc3nc(SCc4ccccc4)nn32)cc1OC` (stereo not shown) [Compound 9], the “antibacterial activity” value with E. faecium NCTC 7171 was “loss of antimicrobial activity”.

Turning to `CC1=C(C(N)=O)C(c2ccc(OC(C)C)cc2)n2nc(SCc3ccccc3)nc2N1` (stereo not shown) [Compound 10, 2-(Benzylthio)-7-(4-isopropoxyphenyl)-5-methyl-4,7-dihydro-[1,2,4]triazolo[1,5-a]pyrimidine-6-carboxamide], the MIC in the data set on E. faecium NCTC 7171 is at most 8 µg/mL. Besides, in data set [1], the Apparent intrinsic clearance is listed as 10.9 mLmin^−1kg^−1. Moreover, the “Plasma-protein binding (in words)” value in data set [2] is recorded as “high”.

Turning to `CC1=C(C(N)=O)C(c2ccc(OC(F)(F)F)cc2)n2nc(SCc3ccccc3)nc2N1` (stereo not shown) [Compound 11], in the data set with E. faecium NCTC 7171, the MIC is at most 8 µg/mL and the “antibacterial activity” value is recorded as “retained activity”. As for `CSc1ccc(C2C(C(N)=O)=C(C)Nc3nc(SCc4ccccc4)nn32)cc1` (stereo not shown) [Compound 12], the “antibacterial activity” value with E. faecium NCTC 7171 was “devoid of activity”.

As for `CCSc1ccc(C2C(C(N)=O)=C(C)Nc3nc(SCc4ccccc4)nn32)cc1` (stereo not shown) [Compound 13, 2-(Benzylthio)-7-(4-ethylthiophenyl]-5-methyl-4,7-dihydro[1,2,4]-triazolo[1,5-a]pyrimidine-6-carboxamide], the “improvement of the anti-E. faecium activity” value in the data set with E. faecium NCTC 7171 (compared to the 4-OCH3 (7) and 4-SMe (12) derivatives) came out at 32 fold. In addition, the Apparent intrinsic clearance in data set [1] was below 10.4 mLmin^−1kg^−1. Besides, in data set [2], the “Plasma-protein binding (in words)” value was “high”. The molecule `CCN(CC)c1ccc(C2C(C(N)=O)=C(C)Nc3nc(SCc4ccccc4)nn32)cc1` (stereo not shown) [Compound 17] came in with an MIC in the data set on E. faecium NCTC 7171 of at most 8 µg/mL.

As to `CCN(CC)CCOc1ccc(C2C(C(N)=O)=C(C)Nc3nc(SCc4ccccc4)nn32)cc1` (stereo not shown) [Compound 20], the “antibacterial activity” value in the data set with E. faecium NCTC 7171 is reported as “no activity”.

With `CC1=C(C(N)=O)C(c2ccc(C(F)(F)F)cc2)n2nc(SCc3ccccc3)nc2N1` (stereo not shown) [Compound 21], in the data set on E. faecium NCTC 7171, the minimal inhibitory concentration (MIC) was at most 8 µg/mL and the “antibacterial activity” value was “retained activity”. Consider `CC1=C(C(N)=O)C(c2ccc(F)cc2)n2nc(SCc3ccccc3)nc2N1` (stereo not shown) [Compound 22], for which the “antibacterial activity” value in the data set on E. faecium NCTC 7171 is reported as “did not show any activity”.

`CC1=C(C(N)=O)C(c2ccc(Cl)cc2)n2nc(SCc3ccccc3)nc2N1` (stereo not shown) [Compound 23]: in the data set with E. faecium NCTC 7171, the “antibacterial activity” value is recorded as “did not show any activity”. Same read-out and setting: for `CC1=C(C(N)=O)C(c2ccc(C#N)cc2)n2nc(SCc3ccccc3)nc2N1` (stereo not shown) [Compound 24] the value was “retained activity”; for `CC1=C(C(N)=O)C(c2ccccc2C(F)(F)F)n2nc(SCc3ccccc3)nc2N1` (stereo not shown) [Compound 27], “inactive”; for `CC1=C(C(N)=O)C(C2CCCCC2)n2nc(SCc3ccccc3)nc2N1` (stereo not shown) [Compound 42], “devoid of activity”. For `CCOC(=O)C1=C(C)Nc2nc(SCc3ccccc3)nn2C1c1ccc(N(C)C)cc1` (stereo not shown) [Compound 43], the “antibacterial activity” value in the data set with E. faecium NCTC 7171 is “lost antimicrobial activity”. On the same count and under the same terms, for `CNC(=O)C1=C(C)Nc2nc(SCc3ccccc3)nn2C1c1ccc(N(C)C)cc1` (stereo not shown) [Compound 45] the value was “slight reduction of activity”; for `CN(C)c1ccc(C2C3=C(CCCC3=O)Nc3nc(SCc4ccccc4)nn32)cc1` (stereo not shown) [Compound 46], “abolished activity”; for `CC1=C(C(=O)Nc2ccccc2)C(c2ccc(N(C)C)cc2)n2nc(SCc3ccccc3)nc2N1` (stereo not shown) [Compound 51], “slight reduction of activity”. For `CC1=C(C(N)=O)C(c2ccc(N(C)C)cc2)n2nc(SCCNC(=O)OCc3ccccc3)nc2N1` (stereo not shown) [Compound 72], the “antibacterial activity” value in the data set with E. faecium NCTC 7171 is given as “not tolerated”. For `CC1=C(C(N)=O)C(c2ccc(C(C)C)cc2)n2nc(SCCNC(=O)OCc3ccccc3)nc2N1` (stereo not shown) [Compound 73], the “antibacterial activity” value in the data set on E. faecium NCTC 7171 is “not tolerated”. The same measure, in the same setting: for `CC1=C(C(N)=O)C(c2ccc(C(=O)O)cc2)n2nc(SCCNC(=O)OCc3ccccc3)nc2N1` (stereo not shown) [Compound 74] the value was “not tolerated”. `CC1=C(C(N)=O)C(c2ccc(N(C)C)cc2)n2nc(SCc3ccncc3)nc2N1` (stereo not shown) [Compound 75]: the “antibacterial activity” value in the data set with E. faecium NCTC 7171 is “loss of activity”. Same read-out and setting: for `CC1=C(C(N)=O)C(c2ccc(N(C)C)cc2)n2nc(Sc3ccccn3)nc2N1` (stereo not shown) [Compound 76] the value was “loss of activity”. For `CC1=C(C(N)=O)C(c2ccc(N(C)C)cc2)n2nc(SCc3ccc(C(F)(F)F)cc3)nc2N1` (stereo not shown) [Compound 80], in the data set on E. faecium NCTC 7171, the “antibacterial activity” value was “no activity”. Same read-out and setting: with `CC1=C(C(N)=O)C(c2ccc(N(C)C)cc2)n2nc(SCc3ccc(OC(F)(F)F)cc3)nc2N1` (stereo not shown) [Compound 81] the entry was “no activity”; with `CC1=C(C(N)=O)C(c2ccc(N(C)C)cc2)n2nc(SCc3ccc(SC(F)(F)F)cc3)nc2N1` (stereo not shown) [Compound 82], “as active as compound 1”.

`CC1=C(C(N)=O)C(c2ccc(N(C)C)cc2)n2nc(SCc3ccc([N+](=O)[O-])cc3)nc2N1` (stereo not shown) [Compound 83, 2-(4-Nitrobenzylthio)-7-(4-dimethylaminophenyl)-5-methyl-4,7-dihydro[1,2,4]triazolo[1,5-a]pyrimidine-6-carboxamide]: in the data set with E. faecium NCTC 7171, the “antibacterial activity” value was “as good as compound 16”. In addition, the Apparent intrinsic clearance in data set [1] is listed as below 10.4 mLmin^−1kg^−1. The “Plasma-protein binding (in words)” value in data set [2] was “high”.

Regarding `CC1=C(C(N)=O)C(c2ccc(N(C)C)cc2)n2nc(SCc3ccc(C#N)cc3)nc2N1` (stereo not shown) [Compound 84, 2-(4-Cyanobenzylthio)-7-(4-dimethylaminophenyl)-5-methyl-4,7-dihydro-[1,2,4]triazolo[1,5-a]pyrimidine-6-carboxamide], in the data set with E. faecium NCTC 7171, the “antibacterial activity” value was “as active as compound 1”. For the same molecule, the Apparent intrinsic clearance in data set [1] was below 10.4 mLmin^−1kg^−1. The “inhibition of recombinant PBP2a” value on PBP2a of S. aureus was “lacked the ability to inhibit; also recorded: did not inhibit”. In addition, the “inhibition of PBP5fm” value in the data set with PBP5fm of E. faecium was “lacked the ability to inhibit; also recorded: did not inhibit”. Also, the “inhibition of PBPs in E. faecium membranes” value in data set [3] was “did not inhibit”. For the same molecule, the hemolysis at 64 μg/mL in “Hemolysis assay” lay in the range of 1 to 2%. Take `CCCCCCCCCC(=O)N[C@@H](Cc1c[nH]c2ccccc12)C(=O)N[C@H](CC(N)=O)C(=O)N[C@@H](CC(=O)O)C(=O)N[C@@H]1C(=O)NCC(=O)N[C@@H](CCCN)C(=O)N[C@@H](CC(=O)O)C(=O)N[C@H](C)C(=O)N[C@@H](CC(=O)O)C(=O)NCC(=O)N[C@H](CO)C(=O)N[C@@H]([C@H](C)CC(=O)O)C(=O)N[C@@H](CC(=O)c2ccccc2N)C(=O)O[C@@H]1C` [daptomycin]: in data set [4], the plasma protein binding is above 91%. `Cc1onc(-c2ccccc2)c1C(=O)N[C@@H]1C(=O)N2[C@@H]1SC(C)(C)[C@@H]2C(=O)O` [oxacillin]: the plasma protein binding in data set [4] is above 91%. As to `CO[C@H]1/C=C/O[C@@]2(C)Oc3c(C)c(O)c4c(O)c(c(/C=N/N5CCN(C)CC5)c(O)c4c3C2=O)NC(=O)/C(C)=C\C=C\[C@H](C)[C@H](O)[C@@H](C)[C@@H](O)[C@@H](C)[C@H](OC(C)=O)[C@@H]1C` [rifampicin], the plasma protein binding in data set [4] is above 91%.

For the molecule teicoplanin, in data set [4], the plasma protein binding is given as above 91%.

One may read the MIC as the least concentration at which growth counts as inhibited. High values mean weaker potency, low ones greater potency.

Values taken from paper PMC4633020 (Journal of medicinal chemistry, 2015).
